Data as given in PubChem BioAssay AID489030 (Sanford-Burnham Center for Chemical Genomics, 2010).
Hit rate of the full screen: of about 330,000 compounds, about 2,400 (0.73%) were called active. The calls were made as follows: active = inhibition of at least 40% at 20 µM; inactive = the rest. Shown is part of a subset that was picked to be rich in actives.

Molecular target: Apoptotic protease-activating factor 1 (Homo sapiens) (UniProt O14727)
Experiment: blockers of Apaf-1-driven caspase-3 activation – biochemical, DEVD-Rh110 fluorescence, uHTS, primary screen (AID 489030);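 also: plate controls were DMSO wells for no effect and DEVD-CHO caspase inhibitor wells for full effect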
Details: reconstituted apoptosome caspase-3 activity, at 20 µM, active compounds read high
Outline: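 Assay system – apoptosome proteins · Medium – Hepes buffer, pH 7.5 · Also added – cytochrome c with DEVD-Rh110 · Timing – 30 min compound preincubation, 50 min activation, room temperature · Detection – Rh110 fluorescence, excitation 480 nm, emission 540 nm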

Apoptotic protease-activating factor 1 (Homo sapiens), sequence (O14727 whole entry, looked up): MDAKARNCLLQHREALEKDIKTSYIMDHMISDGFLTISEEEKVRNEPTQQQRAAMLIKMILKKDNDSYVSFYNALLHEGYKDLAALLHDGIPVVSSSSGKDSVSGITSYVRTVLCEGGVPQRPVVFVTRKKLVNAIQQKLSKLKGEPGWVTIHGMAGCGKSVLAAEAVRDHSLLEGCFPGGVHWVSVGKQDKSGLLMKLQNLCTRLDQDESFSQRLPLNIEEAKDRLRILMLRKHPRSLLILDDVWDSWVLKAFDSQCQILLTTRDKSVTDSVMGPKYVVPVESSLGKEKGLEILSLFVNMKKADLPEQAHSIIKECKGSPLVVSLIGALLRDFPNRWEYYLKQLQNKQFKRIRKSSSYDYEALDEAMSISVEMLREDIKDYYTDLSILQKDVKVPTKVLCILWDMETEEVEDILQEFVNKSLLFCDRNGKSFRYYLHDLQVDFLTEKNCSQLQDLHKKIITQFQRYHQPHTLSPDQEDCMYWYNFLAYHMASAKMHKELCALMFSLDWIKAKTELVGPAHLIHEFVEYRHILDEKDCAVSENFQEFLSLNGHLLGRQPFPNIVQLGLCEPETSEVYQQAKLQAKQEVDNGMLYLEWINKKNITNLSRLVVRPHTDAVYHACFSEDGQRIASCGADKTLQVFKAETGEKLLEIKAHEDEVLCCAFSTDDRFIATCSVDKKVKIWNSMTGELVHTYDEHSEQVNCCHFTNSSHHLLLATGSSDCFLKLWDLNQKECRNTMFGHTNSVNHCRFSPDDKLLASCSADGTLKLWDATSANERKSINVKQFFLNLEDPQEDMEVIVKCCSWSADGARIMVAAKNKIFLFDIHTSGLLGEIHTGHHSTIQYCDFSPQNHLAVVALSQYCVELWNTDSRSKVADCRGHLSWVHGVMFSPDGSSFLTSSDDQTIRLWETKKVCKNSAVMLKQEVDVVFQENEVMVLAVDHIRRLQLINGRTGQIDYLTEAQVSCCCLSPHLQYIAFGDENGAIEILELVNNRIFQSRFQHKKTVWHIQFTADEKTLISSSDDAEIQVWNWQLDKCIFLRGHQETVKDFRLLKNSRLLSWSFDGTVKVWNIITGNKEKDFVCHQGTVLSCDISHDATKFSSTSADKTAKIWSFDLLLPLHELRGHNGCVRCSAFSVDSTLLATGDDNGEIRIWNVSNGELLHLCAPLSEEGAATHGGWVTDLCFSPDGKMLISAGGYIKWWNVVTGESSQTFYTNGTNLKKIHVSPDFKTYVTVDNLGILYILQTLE

inhibition, inactive:
CCCCn1c(N)c(N(CCOC)C(=O)c2cccc(OCc3ccccc3)c2)c(=O)[nH]c1=O 0.864%
Cc1cccc(C)c1Nc1nnc(SCC(=O)NCCCN2CCCC2=O)s1 -3.15%
COc1ccc(NS(=O)(=O)c2ccc3oc(SCC(N)=O)nc3c2)cc1 4.33%
CCC(=O)Nc1ccc(Nc2nc(Cl)nc(Nc3ccc(NC(=O)CC)cc3)n2)cc1 -8.45%
COc1cccc(OCc2nnc3n2N=C(c2ccccc2)C(CC(=O)O)S3)c1 (configuration not stated) -0.294%
CCCS(=O)(=O)C(=C1Nc2ccccc2N1)S(=O)(=O)CCC 8.61%
COC(=O)[C@@H]1C[C@@]2(O)[C@H](O)[C@H](O)[C@H](O)C[C@H]2N1Cc1ccc(C(C)(C)C)cc1 10.6%
CCCC[C@@H]1CN=C(N)N1CCc1cccc(F)c1 4.48%
COc1ccc(C2=NOC3(CC(=O)N(c4ccc(Cl)cc4)C3=O)C2)c(OC)c1 (configuration not stated) 5.23%
CCN1C(=O)c2cccc3c(S(=O)(=O)Nc4ccccc4O)ccc1c23 5.31%
Cc1ccc(NC(=O)CN(C)C(=O)Cn2nnc(-c3ccccc3)n2)cc1 8.51%
CC1CC(C)(C)NC(=S)N1CCC(=O)N1CCN(Cc2ccccc2)CC1 (configuration not stated) -1.32%
C#CCOCCOCCOCCNc1nc(N2CCN(C(=O)C([C@@H](C)CC)n3cc(C(N)COC(=O)C(F)(F)F)nn3)CC2)nc(N2CCN(C(=O)[C@H](CCCCN)n3cc(C(N)CC(C)C)nn3)CC2)n1 (some centres not stated) 4.38%
Cc1nn2c(NCCN(C)C)c3c(nc2c1-c1ccccc1)CCC3 1.66%
COc1ccc(-c2cc(C(=O)N/N=C/c3cccnc3)c3ccccc3n2)c(OC)c1 4.65%
CCOC(=O)Cn1nnnc1C -24.4%
Cc1nn(C)c(C)c1CN(C(=O)CCc1nnc(Cc2c[nH]c3ccccc23)o1)C(C)C -6.13%
Cc1cc2oc(=O)cc(CN3CCN(Cc4ccccc4)CC3)c2cc1C 17.9%
Cc1nc(N)[nH]c(=O)c1Oc1cccc(C(F)(F)F)c1 -9.16%
O=C(NCCCNCc1ccccc1)c1ccc(/C=N/O)nc1 6.05%
CN(CC(=O)Nc1ccc(F)cc1)C(=O)c1ccc(-c2ccc(Cl)cc2)o1 22%
O=C(COC(=O)C1(c2ccc(F)cc2)CCCC1)N1CCNC1=O -3.12%
CCCN=C1N(C)C[C@@H]2[C@@H]3C(=O)N(Cc4ccccc4)C(=O)[C@@H]3[C@](C)(C(=O)OC)N12 11.4%
Cc1ccc2c(c1)C1CN(C)CCC1N2C(=S)Nc1ccc(OC(F)F)cc1 (configuration not stated) -7.03%
CCOc1ccccc1NC(=O)Cn1nnc(C(=O)NCc2cccs2)c1N -4.26%
CCOC(=O)Cc1cc(=O)[nH]c(/N=C(\N)Nc2ccc(OC)cc2)n1 -3.54%
Cc1cc(=O)cc(C)[nH]1 -15%
CC(=O)n1c(C=Nc2ccccc2)c(O)c2ccccc21 5.41%
COC(=O)c1nn(-c2cccc(Cl)c2)ccc1=O -6.21%
Cn1nnnc1SCC(=O)Nc1cccc(S(=O)(=O)N2CCCCC2)c1 7.72%
CCOc1ccc2[nH]c(=O)c(C(c3nnnn3CCOC)N3CCOCC3)cc2c1 (configuration not stated) -3.2%
Cc1ccc2nc(N3C(=O)C(O)=C(C(=O)c4ccco4)C3c3cccc(O)c3)sc2c1 (configuration not stated) 9.5%
Cc1ccc2c(Cl)c(C(=O)NCCCn3ccnc3)sc2c1 10.1%
O=C(N/N=C\c1cc(Br)c(Br)o1)C1COc2ccccc2O1 (configuration not stated) 6.95%
COC(=O)c1noc(C)c1-c1ccnn1C(=O)c1ccc(Cl)cc1 10.5%
NC(=O)c1ccc(-c2csnn2)cc1 -3.94%
O=C(CN1CCCCCC1)Nc1c(Cl)cc(Cl)cc1Cl -0.605%
Cc1ccc(C(=O)N/N=C/c2cccc3ccccc23)cn1 -7.7%
COc1ccc(C2C(C#N)=C(N)Oc3cc(N)ccc32)cc1OC (configuration not stated) -6.32%
COCCNC(=O)c1ccccc1-c1nc(-c2ccccc2Cl)no1 6.12%
COc1cccc(S(=O)(=O)NCc2ccc(C(=O)NCc3ccccn3)cc2)c1 4.94%
COc1ccc(N2CCN(CCNC(=O)c3nnc(Cc4c(F)cccc4Cl)o3)CC2)cc1 -8.42%
C=C(C)CNc1cc(S(=O)(=O)N2CCOCC2)ccc1Oc1ccccc1 24.2%
COc1ccccc1-c1sc2ccccc2c1-c1ccc(C(C)=O)cc1 21.9%
CC(OC(=O)c1ccc(NS(=O)(=O)c2ccc3[nH]c(=O)[nH]c3c2)cc1)C(=O)Nc1cccc(Cl)c1Cl (configuration not stated) 14%
O=C(Nc1cc(S(=O)(=O)N2CCOCC2)ccc1N1CCOCC1)c1c(F)cccc1Cl -5.54%
CCC(CO)Oc1cc(NC(=O)c2ccc(Cl)cc2)c2ncn(C(C)C)c2c1 (configuration not stated) 11.6%
CCOc1ccc(N=C2NC(=O)S/C2=C\c2ccc(O)cc2)cc1 -72%
Cc1ccc(NC(=O)C(C)c2cccc(C(=O)c3ccccc3)c2)cc1 (configuration not stated) -10.9%
Nc1nnnn1/N=C/c1cccc(Br)c1 8.14%
CC(=O)OC(COc1ccc(F)cc1)Cn1cnc2ccccc21 (configuration not stated) 17.3%
Cc1noc(C)c1S(=O)(=O)N(C)C[C@H]1Oc2ccc(NC(=O)C3CCCCC3)cc2C(=O)N([C@H](C)CO)C[C@@H]1C 1.34%
COc1ccc(S(=O)(=O)N2CCCCC2)cc1NC(=O)C1CC(=O)N(c2ccc3c(c2)OCCO3)C1 (configuration not stated) 18.5%
CCn1c(CN2C(=O)CSc3ccccc32)n[nH]c1=S -18.9%
CN(CCc1cn[nH]c1)C(=O)CC1C(=O)NCCN1Cc1cccc(Oc2ccccc2)c1 (configuration not stated) 13%
COc1cc(C(=O)NC2CCN(Cc3ccccc3)CC2)cc(Cl)c1OC(C)C 4.18%
COc1ccc(C(CNC(=O)c2cc3c(s2)CCCC3)N2CCOCC2)cc1 (configuration not stated) 33.5%
Cc1cc(OCc2cc(C(=O)NCc3cc(C(C)C)no3)no2)cc(C)c1Cl 17.4%
CCOc1ccc(NCCC(=O)c2ccc3c(c2)OCO3)cc1 4.39%
O=C(c1cnccn1)N1CCN(S(=O)(=O)c2cccc(Cl)c2)CC1 -4.31%
CCC(CO)Oc1cc(NC(=O)c2cccc(F)c2)c2ncn(C(C)C)c2c1 (configuration not stated) 17.6%
COc1ccc(/C=C2/C(=O)OCc3cc(OC)c(OC)cc32)c(OC)c1 6.28%
COc1cnc(SCc2ccc(Cl)c(Cl)c2)nc1Cl 0.38%
Cc1cc(C)c(NC(=O)C[N+](C)(C)CC(O)COc2cccc3ccccc23)c(C)c1 (configuration not stated) 12.4%
Cc1c(CCC(=O)O)c(=O)oc2cc3occ(-c4ccccc4)c3cc12 -15.7%
C#CCOCCOCCOCCNc1nc(N2CCN(C(=O)[C@H](CCC(=O)O)n3cc(C(N)CO)nn3)CC2)nc(N2CCN(C(=O)[C@H](CCCCN)n3cc(C(N)[C@H](C)CC)nn3)CC2)n1 (some centres not stated) 20.3%
NS(=O)(=O)c1ccc(N2C(=O)C3C4CC(C(Br)C4Br)C3C2=O)cc1 (configuration not stated) 4.73%
C#CCOCCOCCOCCNc1nc(N2CCN(C(=O)[C@H](CCCCN)n3cc(CCC(=O)O)nn3)CC2)nc(N2CCN(C(=O)[C@H](CCCCN)n3cc(CC(C)O)nn3)CC2)n1 (some centres not stated) -2.94%
CCCCc1nc2cc(C(=O)N3CCCCC3CCO)ccc2o1 (configuration not stated) 5.2%
O=C(CN1CCN(C2CCCCC2)CC1)Nc1ccccc1N1CCCCC1 6.34%
CN(CC(=O)Nc1ccccc1Cl)C(=O)c1ccccc1SCC(=O)N1CCCC1 -3.37%
Clc1ccc(CSc2nnc3c(n2)[nH]c2ccccc23)cc1 11.3%
CCOC(=O)CN1CCC(c2ccccc2)CC1 -14.9%
CCN1C(=O)N[C@@H](c2ccccc2)C(C(=O)OC)=C1C -2.25%

inhibition, active:
c1ccc2c(CCN3CCNC[C@H]3Cc3cccc4ccccc34)cccc2c1 67%
Cc1[nH]n(-c2ccccc2)c(=O)c1/C=N/NC(=O)c1ccoc1C 61.5%
OC(CNCC1CCCO1)Cn1c2ccc(Br)cc2c2cc(Br)ccc21 (configuration not stated) 43.4%
CCOc1c(Br)cc(/C=C2\C(=O)N(CCC#N)N=C2C)cc1OC 75.9%
C/C(=N\NC(=O)CNc1cccc2ccccc12)c1ccc(Br)s1 90.2%
C#CCOCCOCCOCCNc1nc(N2CCN(C(=O)CCCCCCCCCCNC(=O)Cn3cc(CCCCCN)nn3)CC2)nc(N2CCN(C(=O)CCCCCCCCCCNC(=O)[C@H](CO)n3cc(CCCSC)nn3)CC2)n1 60.7%
Oc1c(C=Nc2cccc3nsnc23)ccc2ccccc12 95.8%
CC(C)n1cnc2c(NCc3ccccc3)cc(N[C@@H](CO)Cc3ccccc3)cc21 94.5%
CCCCCCCCCCOC(=O)Cn1c(COc2ccc(C)cc2)[n+](C)c2ccccc21 77.7%
CCC(=O)Nc1c(S(=O)(=O)c2ccccc2)c2nc3ccccc3nc2n1Cc1ccccc1 49.2%
C#CCOCCOCCOCCNc1nc(N2CCN(C(=O)CCCCCCCCCCNC(=O)[C@H](CCCCN)n3cc(C)nn3)CC2)nc(N2CCN(C(=O)CCCCCCCCCCNC(=O)[C@H](CO)n3cc(CCCSC)nn3)CC2)n1 59.7%
CCC(C)(C)c1ccc(OCC(=O)N(C)C)c(C(C)(C)CC)c1 56.5%
CCOc1[nH]n(-c2ccc(Cl)cc2)c(=O)c1C=Nc1ccc(O)cc1 66.9%
Cc1ccc2nc(N3CCN(C(=O)c4ccco4)CC3)sc2c1 41.9%
Clc1ccccc1CSc1nnc(-c2ccco2)c(-c2ccco2)n1 49.9%
COc1ccc(N(CCC(=O)NCCc2ccccc2)S(=O)(=O)c2ccc(C)cc2C)cc1 54.9%
O=C1Nc2ccc([N+](=O)[O-])cc2C1=Nc1cccc(CO)c1 41.2%
Cc1[nH][nH]c(=O)c1C(c1ccc(-c2ccc(Cl)cc2)o1)c1c(C)[nH][nH]c1=O 85.8%
